The results in this text go back to ChEMBL document CHEMBL1153612, “Synthesis and antitumor activity of novel dithiocarbamate substituted chromones” (Eur J Med Chem, 2009).

The test system of one assay is HeLa. Description: Antiproliferative activity against human HeLa cells after 72 hrs by MTT assay. The format is functional, cell-based. The method in brief: (§1)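 Cells seeded at 8000 per well in 96-well plates, exposed to compound for 72 h. MTT added at 0.5 mg/mL final and incubated 4 h. Formazan dissolved in DMSO, absorbance read at 570 nm. IC50 is the concentration giving 50% reduction in cell growth, reported as the mean of three repeated experiments.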

Assay [1] has as its system SW480. The assay can be described thus: Antiproliferative activity against human SW480 cells after 72 hrs by MTT assay. In kind it is functional, cell-based. The settings on record: SW480, 72 h. The method in brief:
as §1

Assay [2] can be described thus: Antiproliferative activity against human MDA-MB-435S cells after 72 hrs by MTT assay. The format is functional, cell-based. The method in brief: as §1
In general terms: Tetrazolium assays rely on reduction of a dye to a coloured formazan, in cell work by metabolically active cells.

Assay [3] relates to SW480. Description: Cell cycle arrest in human SW480 cells assessed as accumulation at G0/G1 phase at 0.7 uM after 48 hrs by flow cytometry. In kind it is functional. The method in brief: (§2)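 Cells grown to about 70% confluence in 6-well plates, then treated with compound at three concentrations for 48 h. Cell-cycle phase distribution measured by flow cytometry (FACS).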
A general note: A flow cytometer gives signals particle by particle.

For assay [4], the system named is SW480. The assay can be described thus: Cell cycle arrest in human SW480 cells assessed as accumulation at G2/M phase at 1 uM after 48 hrs by flow cytometry. In kind it is functional. The method in brief: as §2
In assay [5] the test system is SW480. Description: Cell cycle arrest in human SW480 cells assessed as accumulation at S phase at 1 uM after 48 hrs by flow cytometry. The format is functional. The method in brief: as §2
Assay [6] relates to SW480. The assay can be described thus: Cell cycle arrest in human SW480 cells assessed as accumulation at S phase at 0.7 uM after 48 hrs by flow cytometry. In kind it is functional. The method, boiled down: as §2
Assay [7] can be described thus: Antiproliferative activity against human LM7 cells after 72 hrs by MTT assay. In kind it is functional, cell-based. Particulars: LM7, 72 h. The method, boiled down: as §1
Assay [8] concerns SW480. The assay can be described thus: Cell cycle arrest in human SW480 cells assessed as accumulation at G2/M phase at 0.5 uM after 48 hrs by flow cytometry. In kind it is functional. The method, boiled down: as §2
In assay [9] the test system is SW480. The assay can be described thus: Cell cycle arrest in human SW480 cells assessed as accumulation at G0/G1 phase at 1 uM after 48 hrs by flow cytometry. The format is functional. The method in brief:
as §2

The test system of the next assay is HEp-2. The assay can be described thus: Antiproliferative activity against human Hep2 cells after 72 hrs by MTT assay. In kind it is functional, cell-based. Particulars: HEp-2, 72 h. The method, boiled down: as §1
The test system of assay [10] is SW480. Description: Cell cycle arrest in human SW480 cells assessed as accumulation at G0/G1 phase at 0.5 uM after 48 hrs by flow cytometry. In kind it is functional. The method in brief:
as §2

Assay [11] relates to SW480. Description: Cell cycle arrest in human SW480 cells assessed as accumulation at S phase at 0.5 uM after 48 hrs by flow cytometry. The format is functional. The method in brief:
as §2

For assay [12], the system named is SW480. The assay can be described thus: Cell cycle arrest in human SW480 cells assessed as accumulation at G2/M phase at 0.7 uM after 48 hrs by flow cytometry. In kind it is functional. The method, boiled down: as §2
A further assay has as its system MCF7. Description: Antiproliferative activity against human MCF7 cells after 72 hrs by MTT assay. The settings on record: MCF7, 72 h. In kind it is functional, cell-based. The method in brief:
as §1

Assay [13] in a line: Cell cycle arrest in human MDA-MB-435S cells assessed as accumulation at G0/G1 phase at 0.13 uM after 48 hrs by flow cytometry. In kind it is functional, cell-based. The method, boiled down: as §2
A short description of assay [14]: Cell cycle arrest in human MDA-MB-435S cells assessed as accumulation at S phase at 0.14 uM after 48 hrs by flow cytometry. In kind it is functional, cell-based. The method in brief:
as §2

A short description of assay [15]: Cell cycle arrest in human MDA-MB-435S cells assessed as accumulation at S phase at 0.13 uM after 48 hrs by flow cytometry. In kind it is functional, cell-based. The method in brief: as §2
The nature of assay [16]: Cell cycle arrest in human MDA-MB-435S cells assessed as accumulation at G0/G1 phase at 0.14 uM after 48 hrs by flow cytometry. The format is functional, cell-based. The method in brief: as §2
Assay [17] in a line: Cell cycle arrest in human MDA-MB-435S cells assessed as accumulation at S phase at 0.12 uM after 48 hrs by flow cytometry. The format is functional, cell-based. The method, boiled down:
as §2

Assay [18] can be described thus: Cell cycle arrest in human MDA-MB-435S cells assessed as accumulation at G2/M phase at 0.13 uM after 48 hrs by flow cytometry. The format is functional, cell-based. The method, boiled down: as §2
The nature of assay [19]: Cell cycle arrest in human MDA-MB-435S cells assessed as accumulation at G2/M phase at 0.14 uM after 48 hrs by flow cytometry. In kind it is functional, cell-based. The method, boiled down:
as §2

A short description of assay [20]: Cell cycle arrest in human MDA-MB-435S cells assessed as accumulation at G2/M phase at 0.12 uM after 48 hrs by flow cytometry. In kind it is functional, cell-based. The method in brief: as §2
The nature of assay [21]: Cell cycle arrest in human MDA-MB-435S cells assessed as accumulation at G0/G1 phase at 0.12 uM after 48 hrs by flow cytometry. The format is functional, cell-based. The method in brief: as §2

By IC50 is commonly meant the concentration that inhibits the measured activity by half. As for `O=c1c(Cl)c(CSC(=S)N2CCCCC2)oc2ccccc12`, the half-inhibitory concentration (IC50) is 9.8 µM with HeLa; 0.69 µM with SW480 [1]; 0.77 µM in assay [2]; 3.3 µM in assay [7]; 0.94 µM in the assay on HEp-2; 1 µM in the assay with MCF7. Further, the Activity is recorded as 36.84% with SW480 [3]; 39.27% in the assay with SW480 [4]; 34.22% in the assay on SW480 [5]; 35.2% with SW480 [6]; 27.77% with SW480 [8]; 26.51% with SW480 [9]. The Activity was 39.39% in the assay with SW480 [10], 37.84% in the assay on SW480 [11] and 27.96% in the assay with SW480 [12].

For `O=c1c(CSC(=S)N2CCCCC2)coc2ccc(Cl)cc12`, the IC50 in the assay with HeLa stood at 0.44 µM; with SW480 [1], 0.79 µM; in [2], 0.24 µM; in assay [7] it was 0.85 µM; with HEp-2 it was 0.28 µM; in the assay with MCF7, 0.38 µM. Also, the Activity in assay [13] is 58.7%; in assay [14], 33.6%; in [15], 20.7%; in assay [16] it was 41.6%; in [17] it was 25.3%; in [18] it was 20.6%. For the same compound, the Activity in assay [19] was 24.9%; in assay [20], 13.9%; in assay [21] it was 60.8%.

As for `COc1ccc2c(=O)c(CSC(=S)N(C(C)C)C(C)C)coc2c1`, the half-inhibitory concentration (IC50) in the assay on HeLa is 5.4 µM; with SW480 [1], 4.8 µM; in assay [2] it was 1.8 µM; in assay [7], 4.7 µM; in the assay on HEp-2 it was 8.9 µM; in the assay with MCF7, over 40 µM.

In the case of `O=c1c(CSC(=S)N2CCN(c3ccccc3)CC2)coc2ccccc12`, the IC50 in the assay with HeLa was 7.1 µM; in the assay on SW480 [1], 5.2 µM; in assay [2], 9.7 µM; in assay [7], 2.9 µM; in the assay on HEp-2, 16.7 µM; in the assay on MCF7 it was over 30 µM.

Consider `O=c1c(CSC(=S)N2CCN(Cc3ccccc3)CC2)coc2ccccc12`, for which the 50% inhibitory concentration (IC50) in the assay on HeLa came to 7.9 µM; in the assay on SW480 [1], 4.5 µM; in assay [2], 4.4 µM; in assay [7], 19.1 µM; with HEp-2 it was 2.9 µM; with MCF7, 9.6 µM.

Take `O=c1c(CSC(=S)N2CCCC2)coc2ccccc12`: the IC50 with HeLa was over 25 µM; in the assay with SW480 [1], 2.3 µM; in [2], 3.8 µM; in assay [7], 6 µM; in the assay with HEp-2, 3.6 µM; in the assay with MCF7 it was over 25 µM.

Turning to `O=c1cc(CSC(=S)N2CCCCC2)oc2ccccc12`, the IC50 with HeLa is over 25 µM; in the assay on SW480 [1], 13.7 µM; in assay [2], over 25 µM; in assay [7] it was over 25 µM; in the assay on HEp-2, 12 µM; in the assay with MCF7, over 25 µM.

With `O=c1cc(CSC(=S)N(CCCl)CCCl)oc2ccccc12`, the IC50 with HeLa was over 25 µM; in the assay on SW480 [1], 25.1 µM; in [2] it was 3.7 µM; in [7], over 25 µM; in the assay on HEp-2, 15.6 µM; in the assay with MCF7, over 25 µM.

In the case of `CCOC(=O)c1cc(=O)c2cc(CSC(=S)N3CCCCC3)ccc2o1`, the IC50 with HeLa was 5.8 µM; in the assay with SW480 [1], over 25 µM; in assay [2] it was 2.9 µM; in assay [7] it was 16.9 µM; with HEp-2 it was 3.4 µM; in the assay on MCF7, 21.9 µM.

With `COc1ccc2c(=O)c(CSC(=S)N3CCCCC3)coc2c1`, the IC50 with HeLa was 3.5 µM; in the assay with SW480 [1] it was 6.7 µM; in [2] it was 0.93 µM; in [7] it was 4.7 µM; with HEp-2, 4.3 µM; with MCF7, over 40 µM.

For the compound `O=c1c(SC(=S)N2CCCCC2)coc2ccc(Cl)cc12`, the half-maximal inhibitory concentration (IC50) in the assay with HeLa was 8.3 µM; in the assay with SW480 [1], over 25 µM; in assay [2] it was 13.3 µM; in [7], over 25 µM; with HEp-2, 12.2 µM; in the assay with MCF7, over 25 µM.

Regarding `Cc1ccc2occ(CSC(=S)N(C(C)C)C(C)C)c(=O)c2c1`, the IC50 was 1.4 µM in the assay on HeLa; over 25 µM in the assay on SW480 [1]; 0.24 µM in assay [2]; 6.3 µM in assay [7]; 0.7 µM in the assay with HEp-2; 6.6 µM in the assay with MCF7.

For `O=c1c(CSC(=S)N2CCOCC2)coc2ccc(Cl)cc12`, the IC50 with HeLa is 2 µM; with SW480 [1], 6.2 µM; in [2], 0.6 µM; in assay [7] it was 6.2 µM; with HEp-2, 0.9 µM; with MCF7, 8.1 µM.
